Calb biofilm kill = kills Candida albicans biofilms; C. albicans biofilm + clotrimazole, Alamar Blue; inhibition, % at 6 µM; 85,000 compounds, 0.14% hits;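 active = inhibition above 20%; inactive = inhibition below 20%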;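 also: preformed 24 hr biofilms exposed to compound for 48 hr; 0% = biofilm without compound and 100% = blank killed by clotrimazole plus chlorhexidine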
D1 mod = D1 dopamine receptor (human) allosteric modulation; P21728; HEK293 D1, CRE-luciferase, dopamine EC30 potentiation; actives deviate in either direction; B-score at 10 µM; 58,000 compounds, 5.9% hits; AID 641;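 active = luminescence count or its row- and column-corrected plate score outside the 99.7% band of the plate's sample wells, on either side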
hDAT+cocaine = modulates human dopamine transporter uptake under cocaine; LLC-PK1 hDAT cells, [14C]-dopamine uptake with cocaine IC80; actives deviate in either direction; B-score at 10 µM; 110,000 compounds, 1.3% hits; AID 449768;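 active = Z score or B-score, a plate-position-corrected score, falls beyond the plate's 99.7% confidence bounds, in either direction; inactive = both scores lie inside the 99.7% bounds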;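 also: scored against the spread of the other compound wells on the same plate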
Target sequence (Q01959 whole entry, looked up): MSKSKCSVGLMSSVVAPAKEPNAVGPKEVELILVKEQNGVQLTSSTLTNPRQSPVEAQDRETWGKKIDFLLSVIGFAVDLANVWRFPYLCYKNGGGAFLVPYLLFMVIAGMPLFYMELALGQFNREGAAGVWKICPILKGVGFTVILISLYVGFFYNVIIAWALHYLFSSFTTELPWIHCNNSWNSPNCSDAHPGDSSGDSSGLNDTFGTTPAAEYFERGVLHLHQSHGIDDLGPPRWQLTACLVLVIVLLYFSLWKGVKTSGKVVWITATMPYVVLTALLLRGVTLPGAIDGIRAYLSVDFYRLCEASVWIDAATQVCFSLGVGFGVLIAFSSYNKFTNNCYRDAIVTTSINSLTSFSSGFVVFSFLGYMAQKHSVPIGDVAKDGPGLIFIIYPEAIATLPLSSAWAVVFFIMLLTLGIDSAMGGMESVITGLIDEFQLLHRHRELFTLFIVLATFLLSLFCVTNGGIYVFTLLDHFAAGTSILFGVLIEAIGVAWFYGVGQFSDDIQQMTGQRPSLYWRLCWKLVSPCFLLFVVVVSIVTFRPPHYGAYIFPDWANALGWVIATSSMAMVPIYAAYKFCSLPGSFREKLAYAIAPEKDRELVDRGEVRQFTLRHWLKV
MMP13 inh = blocks human MMP13 activity; P45452; MMP-13 fTHP FRET cleavage, Mca fluorescence; inhibition, % at 4 µM; 65,000 compounds, 0.07% hits; AID 570;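 active = inhibition above the mean of compound-free control plate wells plus 3 SD, cut at about 14% in these data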;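 also: 0% = DMSO wells and 100% = wells with reference MMP-13 inhibitor after basal subtraction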
AP complement = alternative pathway complement inhibition, orthogonal assay. Human serum alternative complement pathway, LPS-coated ELISA, C3 deposition; tested in compound mixtures. 62,000 compounds, 0.08% hits. inhibition, % at 5 µM;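 active = inhibition above 30% in each of the two pooled mixtures holding the compound, so the lower value exceeds 30%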;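 also: 0% = serum in Mg-EGTA without compound and 100% = EDTA serum blank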
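Assay system: Human serum alternative complement pathway, C3 deposition on LPS-coated wells | Incubation: 1 h serum-compound exposure at 37 °C | Doses: 5 µM per compound in ten-compound mixtures | Read-out: Percent inhibition | Technique: ELISA with HRP anti-human C3 antibody, TMB substrate, absorbance 450 nm | Replication: Two pool placements per compound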
Active calls of the source: *; x = not tested or not shown. Only a selection was taken, and hits are over-represented in it overall.

SMILES	Calb biofilm kill	D1 mod	hDAT+cocaine	MMP13 inh	AP complement
COC(=O)CSc1cc(SCC(=O)OC)c(C#N)c(SCC(=O)OC)c1	2	-4.6*	-0.11	-3	14
O=C(N/N=C/c1cccc(Oc2ccccc2)c1)c1ccccc1Br	x	x	0.52	x	x
Cc1ccc(C)c(Cn2nnc3c(=O)[nH]c(C4CCCN(C(=O)C5CCCCC5)C4)nc32)c1 (stereo unspecified)	0	1.3	4*	0	-8
O=C(O)C1C2C=CC(C3CC23)C1C(=O)N1CCc2ccccc21 (stereo unspecified)	3	x	-0.22	x	x
O=C(Cn1c(CN2CCCCC2)nc2ccccc2c1=O)Nc1ccccc1	5	-0.46	0.039	2	36*
CNC(=O)c1ccccc1NC(=O)c1cccc(S(=O)(=O)N2CCC(C)CC2)c1	8	-3.7*	0.13	3	-11
Cc1ccc(Cl)cc1NC1=NC(=S)N(C(C)C)C12CCCCC2	8	x	0.024	x	x
Cc1nc(N)sc1-c1csc(Nc2ccccn2)n1	5	-6*	4.6*	12	14
Cc1oc(-c2ccccc2F)nc1CS(=O)CC(=O)NCc1cccs1 (stereo unspecified)	17	0.54	0.55	-1	40*
Cc1cc(N2CCN(c3ccccc3)CC2)nc(NCc2ccccc2)n1	4	-3.5*	-0.55	0	5
Clc1ccc2nc(N3CCNCC3)nc(-c3ccccc3)c2c1	1	x	1.7	-41	x
O=C(Nc1ccc(CN2CCOCC2)cc1)c1ccccc1F	-7	x	-1.2	x	x
O=C(C1=C[C@@H](C2CC2)C[C@@H](OCc2ccc(CO)cc2)O1)N1CCN(Cc2ccccc2)CC1	x	x	0.14	x	x
CCCCN1C2=NCCCN2c2cc(C)c(C)cc21	x	-3.4*	x	1	5
COc1ccc(C(=O)OCC(=O)NCc2ccco2)cc1OC	5	1.1	0.43	-4	2
C#Cc1ccc([C@H]2C=C(C(=O)NCc3nc4ccccc4[nH]3)O[C@@H](OCC)[C@@H]2CCCO)cc1	x	x	4.2*	x	x
Cc1ccc(-c2nc(-c3cccnc3)no2)cc1	-3	-4.9*	-0.018	2	4
CC(=O)c1cccc(NC(=O)c2cnn3ccccc23)c1	8	-2.6*	0.97	-6	3
O=C(Nc1ccc2c(c1)nc1n2CCSC1)c1ccccc1	10	-3.7*	-0.0092	1	4
C[C@H](NC(CCc1ccccc1)C(=O)O)C(=O)N1CCC[C@H]1C(=O)O (stereo partly specified)	x	x	-1.1	x	x
Cn1c(C(=O)N2CCN(c3ccc(F)cc3)CC2)cc2c(=O)n(C)c3ccccc3c21	8	-0.71	x	-1	9
CCOc1cc(N2CCOCC2)c(OCC)cc1NC(=O)CC12CC3CC(CC(C3)C1)C2	x	x	2.7*	x	x
c1ccc(-c2noc(-c3cccnc3)n2)nc1	7	-4.1*	0.008	2	-2
Cc1ccccc1-c1nc2ccccc2c(=O)n1/N=C/c1ccccc1[N+](=O)[O-]	x	x	1.1*	x	x
CCc1ccc(NCc2nc3ccccc3c(=O)[nH]2)cc1	x	x	-9.2*	x	x
SMILES	Calb biofilm kill	D1 mod	hDAT+cocaine	MMP13 inh	AP complement
CC1(CC(=O)N/N=C/c2ccc(OCc3ccc(Cl)cc3Cl)cc2)OCCCO1	x	x	3.4*	x	x
CCCn1c(SCC(N)=O)nnc1-c1ccco1	7	-3.2*	-0.56	4	-9
Cn1cccc1Cc1nnc(SCC(=O)Nc2ccc(F)cc2)n1-c1ccc(F)cc1	13	-0.017	0.067	3	8
CCCCOc1ccc(NC(=O)C2CC=CCC2C(=O)O)cc1 (stereo unspecified)	6	-2.6*	-0.94	7	-5
O=C(c1ccccc1)c1nc2ccccc2n(CCCn2c(=O)c(C(=O)c3ccccc3)nc3ccccc32)c1=O	15	x	0.85	x	x
O=C(NC1=NCCS1)c1csc2ccccc12	4	-0.92	2.6	3	8
Cc1ccc(-c2cc(C(=O)N3N=C(C(F)F)CC3(O)C(F)F)c3ccccc3n2)cc1C (stereo unspecified)	x	x	1.4	x	x
NC(=O)c1sc2nc3c(c(-c4cccnc4)c2c1N)CCC3	5	x	-9.1*	x	x
Cc1ccc(-c2csc3nnc(SCC(=O)N4CCN(Cc5ccccc5)CC4)n23)cc1	4	0.14	-0.051	-2	2
Cc1ccc(-c2c(C)sc(=NC(=O)c3ccco3)n2C)cc1	x	x	-0.13	x	x
